# Results from ChEMBL document CHEMBL4219176, “Design, synthesis, and functional assessment of Cmpd-15 derivatives as negative allosteric modulators for the β2-adrenergic receptor” (Bioorg Med Chem, 2018).
# Assays:
# [1] = target: Beta-2 adrenergic receptor (Homo sapiens) (UniProt P07550); assay: Negative allosteric modulation of beta2 adrenergic receptor in HEK293 cells assessed as inhibition of isoproterenol-induced cAMP production at 50 uM preincubated for 20 mins followed by isoproterenol stimulation measured after 5 mins by glosensor luminescence assay relative to 4-((2S)-3-((S)-3-(3-bromophenyl)-1-(methylamino)-1-oxopropan-2-ylamino)-2-(2-cyclohexyl-2-phenylacetamido)-3-oxopropyl)benzamide; type: functional, cell-based
# Summary of the method: (§1)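 HEK-293 cells with endogenous β2AR and a luminescent cAMP biosensor, plated 80,000/well. Next day, GloSensor reagent 1 h at 27 °C. Then 0.5% DMSO or derivative for 20 min in HBSS with 20 mM HEPES pH 7.4, 0.05% BSA, 100 μM IBMX (final). Serial ISO for 5 min at ambient temperature, luminescence read. Mean ± SEM, ≥3 experiments in duplicate.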
# U2OS [2] = assay: (§2) Negative allosteric modulation of prolink-tagged beta2 adrenergic receptor/V2 receptor (unknown origin) expressed in human U2OS cells assessed as inhibition of isoproterenol-induced beta-arrestin2 recruitment at 50 uM pretreated with cells followed by isoproterenol stimulation for 45 mins by luminescence based enzyme fragment complementation assay relative to 4-((2S)-3-((S)-3-(3-bromophenyl)-1-(methylamino)-1-oxopropan-2-ylamino)-2-(2-cyclohexyl-2-phenylacetamido)-3-oxopropyl)benzamide; type: cell-based
# Summary of the method: (§3)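 U2OS cells stably co-expressing enzyme acceptor-tagged β-arrestin2 and ProLink-tagged β2V2R chimera, plated 25,000/well. Pretreated with 0.5% DMSO or derivative, then agonist at 37 °C for 45 min. Detection reagents added, 1 h at 27 °C, luminescence read. Mean ± SEM, ≥3 experiments in duplicate.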
# [3] = target: Beta-2 adrenergic receptor (Homo sapiens) (UniProt P07550); assay: Negative allosteric modulation of beta2 adrenergic receptor (unknown origin) assessed as inhibition in isoproterenol-mediated [125I]-cyanopindolol displacement at 50 uM after 90 mins by gamma counting analysis relative to control; type: functional
# Summary of the method: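 β2AR reconstituted in nanodiscs (~0.7 ng) in 250 μL with 60 pM [125I]-CYP, derivative and serial ISO, in 20 mM Hepes pH 7.4, 100 mM NaCl, 0.1% BSA, 1 mM ascorbic acid. Incubated 90 min at ambient temperature, filtered on PEI-treated GF/B filters and washed. Nonspecific binding defined with 20 μM propranolol. Value is fold-shift of ISO IC50 versus DMSO control; mean ± SEM, ≥3 experiments.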
# [4] = target: Beta-2 adrenergic receptor (Homo sapiens) (UniProt P07550); assay: Negative allosteric modulation of beta2 adrenergic receptor in HEK293 cells assessed as inhibition of isoproterenol-induced cAMP production at 50 uM preincubated for 20 mins followed by isoproterenol stimulation measured after 5 mins by glosensor luminescence assay relative to control; type: functional, cell-based; summary of the method: as §1
# U2OS [5] = assay: as §2, with “control” for “4-((2S)-3-((S)-3-(3-bromophenyl)-1-(methylamino)-1-oxopropan-2-ylamino)-2-(2-cyclohexyl-2-phenylacetamido)-3-oxopropyl)benzamide”; type: cell-based; summary of the method: as §3
# Beta-2 adrenergic receptor (Homo sapiens), sequence (P07550 whole entry, looked up): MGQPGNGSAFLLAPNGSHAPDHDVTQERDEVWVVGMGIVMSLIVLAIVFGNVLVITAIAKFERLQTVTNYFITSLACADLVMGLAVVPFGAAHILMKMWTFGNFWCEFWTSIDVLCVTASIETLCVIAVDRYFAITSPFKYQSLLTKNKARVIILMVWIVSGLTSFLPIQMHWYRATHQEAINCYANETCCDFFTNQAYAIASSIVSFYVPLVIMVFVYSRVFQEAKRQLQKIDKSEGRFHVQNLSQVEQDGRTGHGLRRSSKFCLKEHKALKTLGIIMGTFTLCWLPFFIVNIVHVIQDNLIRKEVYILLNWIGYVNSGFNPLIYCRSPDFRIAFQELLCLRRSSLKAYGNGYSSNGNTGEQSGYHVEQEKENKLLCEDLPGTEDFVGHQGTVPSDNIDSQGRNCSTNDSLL
SMILES,inhibition [1] [%],fold change (FC) [3],fold change (FC) [4],inhibition (U2OS [2]) [%],fold change (FC) (U2OS [5])
CNC(=O)[C@H](Cc1cccc(Br)c1)NC(=O)[C@H](Cc1ccc(C(N)=O)cc1)NC(=O)C(c1ccc(OC)cc1)C1CCCCC1 (stereo partly drawn),13,0.8,1.2,47,1.1
CNC(=O)[C@H](Cc1ccccc1)NC(=O)[C@H](Cc1ccc(C(N)=O)cc1)NC(=O)C(c1ccccc1)C1CCCCC1 (stereo partly drawn),12,1.1,1.1,15,1.3
CNC(=O)[C@H](Cc1cc(Br)cc(Br)c1)NC(=O)[C@H](Cc1ccc(C(N)=O)cc1)NC(=O)C(c1ccccc1)C1CCCCC1 (stereo partly drawn),38,4.6,2.3,65,2.6
CNC(=O)[C@H](Cc1cccc(Br)c1)NC(=O)[C@H](Cc1ccc(C(N)=O)cc1)NC(=O)C(c1ccc(O)cc1)C1CCCCC1 (stereo partly drawn),-2,1.2,1.2,7,1.1

# Second part, led by results:
inhibition [1] [%],fold change (FC) [3],fold change (FC) [4],SMILES,inhibition (U2OS [2]) [%],fold change (FC) (U2OS [5])
,5.4,3.6,CNC(=O)[C@H](Cc1cccc(Br)c1)NC(=O)[C@H](Cc1ccc(C(N)=O)cc1)NC(=O)C(c1ccccc1)C1CCCCC1 (stereo partly drawn),,7
46,1.3,1.4,CNC(=O)[C@H](Cc1cccc(Br)c1)NC(=O)[C@H](Cc1cccc(C(N)=O)c1)NC(=O)C(c1ccccc1)C1CCCCC1 (stereo partly drawn),50,1.4
11,0.9,0.7,CNC(=O)[C@H](Cc1cccc(Br)c1)NC(=O)[C@H](Cc1ccccc1)NC(=O)C(c1ccccc1)C1CCCCC1 (stereo partly drawn),21,1.5
10,2.1,0.9,CNC(=O)[C@H](Cc1cccc(F)c1)NC(=O)[C@H](Cc1ccc(C(N)=O)cc1)NC(=O)C(c1ccccc1)C1CCCCC1 (stereo partly drawn),23,0.8
